Measurements: ChEMBL document CHEMBL3808334, “Synthesis and in vitro evaluation of novel triazine analogues as anticancer agents and their interaction studies with bovine serum albumin” (Eur J Med Chem, 2016)

Legend:
Assay type in all cases: functional
[1] = Growth inhibition of human HOP62 cells assessed as cell growth at 10 uM incubated for 48 hrs by sulforhodamine B assay; settings: HOP-62, 48 h, read-out: Activity
[2] = Growth inhibition of human SNB75 cells assessed as cell growth at 10^-7 M incubated for 48 hrs by sulforhodamine B assay; settings: SNB-75, 48 h, read-out: Activity
[3] = Growth inhibition of human DU145 cells assessed as cell growth at 10^-4 M incubated for 48 hrs by sulforhodamine B assay; settings: DU-145, 48 h, read-out: Activity
In short: (§1)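 Cells seeded at 5,000–40,000/well according to doubling time and preincubated 24 h at 37 °C, 5% CO2. Time-zero plates were TCA-fixed. DMSO concentrate was diluted in medium with 50 µg/ml gentamicin to give five concentrations (10-fold or ½ log steps), then exposed 48 h. Cells were TCA-fixed, stained with 0.4% SRB and read at 515 nm. Percent growth was taken against time-zero and control; GI50, TGI and LC50 derived.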

SN12C = test: Growth inhibition of human SN12C cells assessed as cell growth at 10 uM incubated for 48 hrs by sulforhodamine B assay; settings: read-out: Activity
[4] = Growth inhibition of human UO31 cells assessed as cell growth at 10^-5 M incubated for 48 hrs by sulforhodamine B assay; settings: UO-31, 48 h, read-out: Activity
[5] = Growth inhibition of human UO31 cells assessed as cell growth at 10^-7 M incubated for 48 hrs by sulforhodamine B assay; settings: UO-31, 48 h, read-out: Activity
[6] = Growth inhibition of human PC3 cells assessed as cell growth at 10 uM incubated for 48 hrs by sulforhodamine B assay; settings: PC-3, 48 h, read-out: Activity
[7] = Growth inhibition of human HOP92 cells assessed as cell growth at 10^-7 M incubated for 48 hrs by sulforhodamine B assay; settings: HOP-92, 48 h, read-out: Activity
NCI-H522 [8] = test: Growth inhibition of human NCI-H522 cells assessed as cell growth at 10^-6 M incubated for 48 hrs by sulforhodamine B assay; settings: NCI-H522, 48 h, read-out: Activity
[9] = Growth inhibition of human Caki1 cells assessed as cell growth at 10^-8 M incubated for 48 hrs by sulforhodamine B assay; settings: CAKI-1, 48 h, read-out: Activity; in short: as §1
[10] = Growth inhibition of human HCC2998 cells incubated for 48 hrs by sulforhodamine B assay; settings: HCC 2998, 48 h; in short: as §1
[11] = Growth inhibition of human BT549 cells incubated for 48 hrs by sulforhodamine B assay; settings: BT-549, 48 h
In short: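 Five-dose assay: five concentrations from 10-fold or ½-log serial dilutions. Cells are plated at 5,000–40,000 per well according to doubling time, grown 24 h, then exposed 48 h at 37 °C, 5% CO₂. Fixed with cold 50% TCA (final addition) for 60 min at 4 °C and stained with 0.4% SRB in 1% acetic acid. Bound dye is solubilized in 10 mM Tris base and read at 515 nm. GI₅₀ is where [(Ti−Tz)/(C−Tz)]×100 = 50, with a time-zero plate as Tz.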

[12] = Growth inhibition of human SKOV3 cells incubated for 48 hrs by sulforhodamine B assay; settings: SK-OV-3, 48 h
In short: (§2)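 Cells were plated at 5,000–40,000 per well according to doubling time and preincubated 24 h at 37 °C in 5% CO2; time-zero plates were then TCA-fixed. Five concentrations (10-fold or ½-log dilutions, DMSO stock) were incubated 48 h. Cells were TCA-fixed, stained with 0.4% SRB and read at 515 nm. GI50 was taken where [(Ti−Tz)/(C−Tz)]×100 = 50.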

U-251 [13] = test: Growth inhibition of human U251 cells assessed as cell growth at 10^-4 M incubated for 48 hrs by sulforhodamine B assay; settings: U-251, 48 h, read-out: Activity
[14] = Growth inhibition of human UO31 cells incubated for 48 hrs by sulforhodamine B assay; settings: UO-31, 48 h; in short: as §2
CCRF-CEM = test: Growth inhibition of human CCRF-CEM cells assessed as cell growth at 10^-7 M incubated for 48 hrs by sulforhodamine B assay; settings: read-out: Activity
In short: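 Leukemia line in the five-dose format: five concentrations from 10-fold or ½-log serial dilutions. Plated at 5,000–40,000 cells per well, preincubated 24 h, then compound added for 48 h at 37 °C, 5% CO₂. Sulforhodamine B absorbance read at 515 nm. Growth is computed against time-zero (Tz) and control (C) readings; GI₅₀ is where [(Ti−Tz)/(C−Tz)]×100 = 50.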

[15] = Growth inhibition of human OVCAR8 cells assessed as cell growth at 10^-5 M incubated for 48 hrs by sulforhodamine B assay; settings: OVCAR-8, 48 h, read-out: Activity
KM12 = test: Growth inhibition of human KM12 cells assessed as cell growth at 10^-5 M incubated for 48 hrs by sulforhodamine B assay; settings: KM12, 48 h, read-out: Activity
[16] = Growth inhibition of human HOP92 cells assessed as cell growth at 10 uM incubated for 48 hrs by sulforhodamine B assay; settings: HOP-92, 48 h, read-out: Activity
[17] = Growth inhibition of human SF295 cells assessed as cell growth at 10^-7 M incubated for 48 hrs by sulforhodamine B assay; settings: SF-295, 48 h, read-out: Activity
[18] = Growth inhibition of human SF539 cells assessed as cell growth at 10^-8 M incubated for 48 hrs by sulforhodamine B assay; settings: SF-539, 48 h, read-out: Activity
HT-29 = test: Growth inhibition of human HT-29 cells assessed as cell growth at 10^-6 M incubated for 48 hrs by sulforhodamine B assay; settings: HT-29, 48 h, read-out: Activity
EKVX = test: Growth inhibition of human EKVX cells assessed as cell growth at 10^-6 M incubated for 48 hrs by sulforhodamine B assay; settings: read-out: Activity; in short: as §1
NCI-H522 [19] = test: Growth inhibition of human NCI-H522 cells assessed as cell growth at 10^-8 M incubated for 48 hrs by sulforhodamine B assay; settings: NCI-H522, 48 h, read-out: Activity
U-251 [20] = test: Growth inhibition of human U251 cells assessed as cell growth at 10^-5 M incubated for 48 hrs by sulforhodamine B assay; settings: U-251, 48 h, read-out: Activity
[21] = Growth inhibition of human SF295 cells incubated for 48 hrs by sulforhodamine B assay; settings: SF-295, 48 h; in short: as §2
[22] = read-out: LC50 (the source's name)
[23] = read-out: pLC50 (the source's name) (converted)

Fc1ccc(-c2nc(Nc3ccc(-c4nc5ccccc5[nH]4)cc3)nc(N3CCOCC3)n2)cc1
growth at 10 µM [1]: -27.3% | growth at 0.1 µM [2]: 89% | growth at 100 µM [3]: 8% | growth at 10 µM (SN12C): 40.8% | growth at 10 µM [4]: -30% | growth at 0.1 µM [5]: 89% | growth at 10 µM [6]: 2.31% | growth at 0.1 µM [7]: 104% | growth at 1 µM (NCI-H522 [8]): 97% | growth at 0.01 µM [9]: 94% | GI50 ([10]; read-out: GI50): 3090 nM | CC50 [10, 22]: > 100 µM | TGI ([10]; read-out: TGI): > 100 µM | GI50 ([10]; read-out: pGI50 (converted)): 3090 nM | CC50 [10, 23]: > 100 µM | TGI ([10]; read-out: pTGI (converted)): > 100 µM | GI50 ([11]; read-out: GI50): 1740 nM | TGI ([11]; read-out: TGI): 4.07 µM | GI50 ([11]; read-out: pGI50 (converted)): 1740 nM | TGI ([11]; read-out: pTGI (converted)): 4.07 µM | GI50 ([12]; read-out: GI50): 2370 nM | CC50 [12, 22]: > 100 µM | TGI ([12]; read-out: TGI): 5.53 µM | GI50 ([12]; read-out: pGI50 (converted)): 2340 nM | CC50 [12, 23]: > 100 µM | TGI ([12]; read-out: pTGI (converted)): 5.5 µM | growth at 100 µM (U-251 [13]): -33% | LC50 [14]: > 100 µM | GI50 ([14]; read-out: GI50): 2160 nM | TGI ([14]; read-out: TGI): 5.64 µM | GI50 ([14]; read-out: pGI50 (converted)): 2140 nM | CC50 [14, 23]: > 100 µM | TGI ([14]; read-out: pTGI (converted)): 5.62 µM | growth at 0.1 µM (CCRF-CEM): 104% | growth at 10 µM [15]: 2% | growth at 10 µM (KM12): -28% | growth at 10 µM [16]: -6.57% | growth at 0.1 µM [17]: 94% | growth at 0.01 µM [18]: 98% | growth at 1 µM (HT-29): 96% | growth at 1 µM (EKVX): 83% | growth at 0.01 µM (NCI-H522 [19]): 96% | growth at 10 µM (U-251 [20]): 5% | GI50 ([21]; read-out: GI50): 1590 nM | CC50 [21, 22]: > 100 µM | TGI ([21]; read-out: TGI): 4.7 µM | GI50 ([21]; read-out: pGI50 (converted)): 1580 nM | CC50 [21, 23]: > 100 µM | TGI ([21]; read-out: pTGI (converted)): 4.68 µM

Clc1ccc(-c2nc(Nc3ccc(-c4nc5ccccc5[nH]4)cc3)nc(N3CCOCC3)n2)cc1
growth at 10 µM [1]: -73.9% | growth at 0.1 µM [2]: 79% | growth at 100 µM [3]: -63% | growth at 10 µM (SN12C): -79.5% | growth at 10 µM [4]: -86% | growth at 0.1 µM [5]: 92% | growth at 10 µM [6]: -93.5% | growth at 0.1 µM [7]: 89% | growth at 1 µM (NCI-H522 [8]): 77% | growth at 0.01 µM [9]: 89% | GI50 ([10]; read-out: GI50): 358 nM | GI50 ([10]; read-out: pGI50 (converted)): 355 nM | GI50 ([11]; read-out: GI50): 1730 nM | TGI ([11]; read-out: TGI): 3.68 µM | GI50 ([11]; read-out: pGI50 (converted)): 1740 nM | TGI ([11]; read-out: pTGI (converted)): 3.72 µM | GI50 ([12]; read-out: GI50): 1840 nM | CC50 [12, 22]: 100 µM | TGI ([12]; read-out: TGI): 3.28 µM | GI50 ([12]; read-out: pGI50 (converted)): 1820 nM | CC50 [12, 23]: 100 µM | TGI ([12]; read-out: pTGI (converted)): 3.31 µM | growth at 100 µM (U-251 [13]): -44% | GI50 ([14]; read-out: GI50): 1510 nM | TGI ([14]; read-out: TGI): 3.03 µM | GI50 ([14]; read-out: pGI50 (converted)): 1510 nM | TGI ([14]; read-out: pTGI (converted)): 3.02 µM | growth at 0.1 µM (CCRF-CEM): 99% | growth at 10 µM [15]: -79% | growth at 10 µM (KM12): -81% | growth at 10 µM [16]: -72.1% | growth at 0.1 µM [17]: 91% | growth at 0.01 µM [18]: 98% | growth at 1 µM (HT-29): -39% | growth at 1 µM (EKVX): 58% | growth at 0.01 µM (NCI-H522 [19]): 100% | growth at 10 µM (U-251 [20]): -92% | GI50 ([21]; read-out: GI50): 1470 nM | TGI ([21]; read-out: TGI): 2.99 µM | GI50 ([21]; read-out: pGI50 (converted)): 1480 nM | TGI ([21]; read-out: pTGI (converted)): 3.02 µM
